The values below come from ChEMBL document CHEMBL1681735, “One step synthesis of 2-hydroxymethylisoflavone and their osteogenic activity” (2011).

Activity calls are given as the source filed them. No cut-off for these calls is given here.

Test [1] is described as follows: (§1) Induction of osteogenic activity in rat Calvarial cells assessed as fold increase in Runx-2 gene expression after 48 hrs by qPCR relative to untreated control. In kind it is functional, Calvarial cell. The procedure, abridged: (§2)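 Osteoblasts cultured with or without compound for 48 h, then qPCR. Cycling: 95 °C 5 min, then 40 cycles of 94 °C 2 min, 62 °C 30 s annealing/extension and 72 °C 30 s. Normalized to GAPDH. Compared with vehicle-treated cells; mean SEM, n = 3.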

In test [2] the test system is Calvarial cell. As to the kind of experiment: (§3) Induction of osteogenic activity in rat Calvarial cells assessed as fold increase in BMP-2 gene expression after 48 hrs by qPCR relative to untreated control. In kind it is functional. In a few lines: as §2
Test [3] relates to Calvarial cell. As to the kind of experiment: (§4) Induction of osteogenic activity in rat Calvarial cells assessed as fold increase in OCN gene expression after 48 hrs by qPCR relative to untreated control. In kind it is functional. In a few lines: as §2
The test system of test [4] is Calvarial cell. As to the kind of experiment: Induction of osteoblast differentiation in rat Calvarial cells assessed as increase in alkaline phosphatase activity at 10^-12 to 10^-6 M by spectrophotometry. In kind it is functional, cell-based. In a few lines:
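Rat calvarial osteoblasts trypsinized at 70–80% confluence (0.02% trypsin-EDTA). 2 × 10³ cells seeded in α-MEM with 10% FBS plus 50 µg/ml ascorbate and 10 mM glycerophosphate. Exposed to 10^-12 to 10^-6 M for 48 h; isoformononetin 10^-8 M as positive control. Total ALP read at 405 nm with PNPP 10 mmol/L in diethanolamine buffer (1 mol/L, pH 9.8), 0.5 mmol/L MgCl₂. Mean SEM, n = 6.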

Test [5] concerns Calvarial cell. The test is described as §1. In kind it is functional. In a few lines:
as §2

Test [6] is described as follows: as §3. The class given is functional, Calvarial cell. In a few lines:
as §2

A short description of test [7]: as §4. In kind it is functional, Calvarial cell. In a few lines:
as §2

Turning to `O=c1c(-c2ccccc2)c(CO)oc2cc(O)ccc12`, the “fold change (FC)” value in test [1] is given as 6.5. Besides, the outcome in the test on Calvarial cell [2] and with Calvarial cell [3] was inactive. In addition, the result with Calvarial cell [4] was Active.
Consider `O=c1c(-c2ccccc2)c(CO)oc2ccccc12`, for which the outcome with Calvarial cell [5] and in the test with Calvarial cell [3] was inactive. Moreover, the “fold change (FC)” value in test [6] is given as 2.5. Also, in the test with Calvarial cell [4], the outcome was Active.
For `COc1ccc(-c2c(CO)oc3ccccc3c2=O)c(O)c1`, the “fold change (FC)” value in test [1] amounted to 8; in test [6], 2; in test [7] it was 2. Besides, in the test on Calvarial cell [4], the outcome was Active.
On to `COc1ccc(-c2c(CO)oc3cc(O)ccc3c2=O)cc1`, for which the outcome in the test with Calvarial cell [5], with Calvarial cell [2] and with Calvarial cell [3] was inactive. In addition, in the test on Calvarial cell [4], the outcome was Active.
